This series is described as follows: Toxicity liver stage against HepG2, at 10uM. Type of series: cell-based. Further details: test concentration 10 uM, cell line HepG2-A16-CD81EGFP. The conditions noted are these: human, HepG2-A16-CD81EGFP cells; read-out: INHIBITION
In a few lines: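 Uninfected HepG2-A16-CD81EGFP cells, 3 × 10^3 per well, 1536-well, plated on prespotted compound at 10 μM final, parasite-free screening media added to match infected plates; puromycin 10 μM positive, DMSO 0.5% negative; run in parallel with 48 h PbLuc assay at 37 °C, 5% CO2; viability by CellTiter-Glo luminescence, normalized to controls.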

Each structure is given as a SMILES string.

As to `CNc1ncc(CN(C)C(=O)c2cccc(-n3cccn3)c2)cn1`, the cytotoxicity at 10 µM was -2.38%.

On to `CN1C(=O)CN(C(=O)c2ccc(=O)n(C)c2)c2ccccc21`, for which the cytotoxicity at 10 µM is -6.67%.

In the case of `Cn1cc(C2CCCN2C(=O)Cn2ccc3ccccc32)cn1` (stereo not drawn), the cytotoxicity at 10 µM stood at 5.08%.

Turning to `CN1CCCN(CC(=O)N2CCc3[nH]c(-c4ccccc4)nc3C2)CC1`, the cytotoxicity at 10 µM is -0.0342%.

In the case of `COCCN(C)[C@@H]1c2ccccc2C2(CCNCC2)[C@H]1O`, the cytotoxicity at 10 µM is -4.61%.

For `O=C(c1cscn1)N1CCC2(CN(Cc3ccsc3)C2)C1`, the cytotoxicity at 10 µM is 4.06%.

On to `CCC(C(=O)NCc1csc(-c2ncccn2)n1)n1cccn1` (stereo not drawn), for which the cytotoxicity at 10 µM was -5.79%.

Consider `O=C(CSCc1ccncc1)NCC1CCN(C2CC2)C1` (stereo not drawn), for which the cytotoxicity at 10 µM is 0.224%.

Take `CCn1nc(C)c(S(=O)(=O)N(C)c2ccc(Cl)cn2)c1C`: the cytotoxicity at 10 µM was -2.13%.

As to `CNC(=O)c1cccc(CC2COCCN(Cc3ccsc3)C2)n1` (stereo not drawn), the cytotoxicity at 10 µM was -0.257%.

For `Cc1cc(C(=O)N2CCCC(c3nccn3Cc3cscn3)C2)on1` (stereo not drawn), the cytotoxicity at 10 µM is -1.32%.

As for `CCCC(=O)NCc1cc(Br)c(OC)c(OC)c1`, the cytotoxicity at 10 µM was 1.11%.

Consider `COCC(=O)N1CCC(c2nc3ccc(-c4ccncc4)cn3n2)CC1`, for which the cytotoxicity at 10 µM is 10.2%.

Turning to `CC(C)(C)c1cc(=O)n2c(n1)SCC(C(=O)NCc1ccco1)C2` (stereo not drawn), the cytotoxicity at 10 µM was -15.1%.

As to `CCCc1nnsc1C(=O)NCC(O)c1ccc(SC)cc1` (stereo not drawn), the cytotoxicity at 10 µM amounted to 1.71%.

For the compound `CS(=O)(=O)N1CC2(CCN(C(=O)c3csnn3)CC2)c2ccccc21`, the cytotoxicity at 10 µM is 7.88%.

In the case of `O=C(CN1CCN(CC(O)C2CC2)CC1)NCc1ccccc1` (stereo not drawn), the cytotoxicity at 10 µM was found to be 6.03%.

For `CCOC(=O)[C@]12CCCN(Cc3cccs3)C[C@H]1CN(C(C)=O)C2`, the cytotoxicity at 10 µM was found to be 4.13%.

As to `CCOC(=O)N1CCCC2(CCCNC2)C1` (stereo not drawn), the cytotoxicity at 10 µM came out at 2.11%.

For `COc1ccc2c(c1)CN(Cc1ccco1)C(=O)CCN2`, the cytotoxicity at 10 µM was -2.59%.

Consider `O=C1COc2cc(S(=O)(=O)NCCC3=CCCCC3)c(Br)cc2N1`, for which the cytotoxicity at 10 µM stood at 15.7%.

Turning to `CC(C)(C)C(O)CN1CCN(C(=O)c2cccc3ncccc23)CC1` (stereo not drawn), the cytotoxicity at 10 µM is 4.67%.

For `CC(C)OCCC1CCCCN1S(N)(=O)=O` (stereo not drawn), the cytotoxicity at 10 µM worked out at 7.36%.

As to `Cc1cc(F)c2c(c1)CCCN2S(=O)(=O)c1ncn(C)c1Cl`, the cytotoxicity at 10 µM came out at 1.99%.

With `CCCS(=O)(=O)N1Cc2ccnn2CC(c2nc(C)no2)C1` (stereo not drawn), the cytotoxicity at 10 µM was 5.98%.

On to `COc1ccc(CN2CCC3(CCCN(c4ncc(F)cn4)C3)C2)cc1` (stereo not drawn), for which the cytotoxicity at 10 µM is 62.8%.

Consider `CC(NC1CCN(CC(=O)N(C)C)CC1)c1cnn(C(C)C)c1` (stereo not drawn), for which the cytotoxicity at 10 µM is -0.54%.

Regarding `CN(C)C(CNCc1nc(-c2ccsc2)no1)c1cccs1` (stereo not drawn), the cytotoxicity at 10 µM was found to be 16.3%.

On to `O=C(Cc1ccon1)NC1CC2(CCC2)Oc2ccccc21` (stereo not drawn), for which the cytotoxicity at 10 µM was -6.71%.

Regarding `NC(=O)C1(c2cnccn2)CCCN1Cc1ccncc1` (stereo not drawn), the cytotoxicity at 10 µM is -0.446%.

`OCC1(O)CCN(c2ncccc2C(F)(F)F)CC1`: the cytotoxicity at 10 µM was -13.6%.

As for `CN(C)c1ncc2c(n1)N(C)CCN(CC1CC1)C2=O`, the cytotoxicity at 10 µM was -1.36%.

As for `CN(C)C(=O)N1CCCC2(CCN(Cc3ccncc3)C2)C1` (stereo not drawn), the cytotoxicity at 10 µM amounted to 7.61%.

Consider `Cc1ccc(C2CN(C(=O)NCc3nnc4ccccn34)CCO2)o1` (stereo not drawn), for which the cytotoxicity at 10 µM turned out to be 5.62%.

Consider `Cc1occc1C(=O)N1CCc2c(CNc3ncccn3)cncc2C1`, for which the cytotoxicity at 10 µM was -83.1%.

As for `CCC(=O)c1ccc(OCC(=O)N2CCNCC2C(=O)NC2CC2)cc1` (stereo not drawn), the cytotoxicity at 10 µM was -3.28%.

Turning to `COc1cccc(CC(=O)N2CCC(O)(C(F)(F)F)C2)c1` (stereo not drawn), the cytotoxicity at 10 µM worked out at 1.16%.

On to `OCCn1nccc1C1CCN(CCOc2ccccc2Cl)CC1`, for which the cytotoxicity at 10 µM is -5.04%.

Regarding `Cc1nc(C)n(CC2CCCN2Cc2ncc(-c3ccccc3)o2)n1` (stereo not drawn), the cytotoxicity at 10 µM is -4.92%.

`COc1c(CNCC(O)c2cccc(F)c2)c(C(C)C)nn1C` (stereo not drawn): the cytotoxicity at 10 µM was found to be 2.31%.

Turning to `Cc1nc(CN2CCC(CNC(=O)C3(C#N)CCCC3)CC2)oc1C`, the cytotoxicity at 10 µM was determined as 1.29%.

As for `Cc1ccc2nc(CN(C)Cc3[nH]nc4c3CCC4)[nH]c2c1C`, the cytotoxicity at 10 µM was 2.74%.

As for `N#Cc1ccc(NCc2cccnc2N2CCC(C(N)=O)CC2)cn1`, the cytotoxicity at 10 µM is -47.9%.

Regarding `CCn1cc(CN2CCCC(c3[nH]ncc3S(C)(=O)=O)C2)cn1` (stereo not drawn), the cytotoxicity at 10 µM came out at 6.5%.

With `COC(=O)c1cccc(C(=O)N(C)Cc2ccsc2)c1`, the cytotoxicity at 10 µM was found to be 10.7%.

`Cc1ncsc1C(=O)N1CCCC(c2nccn2Cc2cscn2)C1` (stereo not drawn): the cytotoxicity at 10 µM is -0.0612%.

As for `FC(F)(F)c1cccnc1N1CCC(OC2CCOCC2)CC1`, the cytotoxicity at 10 µM is -8.44%.

`COCCN1CCC2(CC1)CN(C(=O)Cc1cccnc1)CCO2`: the cytotoxicity at 10 µM was -9.43%.

In the case of `CN1CCN(C(=O)N2CCCC2)Cc2cccnc21`, the cytotoxicity at 10 µM is -3.66%.

Consider `O=C(CSc1ccc2c(c1)OCCO2)NS(=O)(=O)c1ccccc1Br`, for which the cytotoxicity at 10 µM is -4.62%.

Turning to `COCCN1CC[C@@H]2OC[C@H](C(=O)NCc3cccs3)C[C@@H]2C1`, the cytotoxicity at 10 µM came out at 2.7%.

`CCN1C(=O)C(c2ccccc2)CC12CCN(CCO)CC2` (stereo not drawn): the cytotoxicity at 10 µM turned out to be 1.26%.

For `CC(C)CCn1cc(C(C(=O)O)N2CCC(N3CCSCC3)CC2)cn1` (stereo not drawn), the cytotoxicity at 10 µM is -1.09%.

`COCCCNC(=O)COc1ccccc1C(F)(F)F`: the cytotoxicity at 10 µM amounted to 14.7%.

For `OC1CCCOC12CCN(CCCOc1ccccc1F)CC2` (stereo not drawn), the cytotoxicity at 10 µM is 3.4%.

On to `CS(=O)(=O)c1ccc(Cl)c(C(=O)NCCC2=CCCCC2)c1`, for which the cytotoxicity at 10 µM came out at 8.17%.

Take `CC(C)c1noc(CCNC(=O)N2CCN(c3cccs3)CC2)n1`: the cytotoxicity at 10 µM is -5.37%.

Take `CCC(CO)N(Cc1ccco1)C(=O)c1ccc(F)cc1Cl` (stereo not drawn): the cytotoxicity at 10 µM was -0.247%.

For the compound `COc1ccc(CN2C[C@@H]3C[C@H](C(=O)Nc4cccnc4)[C@H](C2)O3)cc1`, the cytotoxicity at 10 µM was -72.4%.

As for `CCN1CCN(C2CCN(Cc3nc(CCOC)no3)CC2)C1=O`, the cytotoxicity at 10 µM is -9.44%.

Turning to `CC[C@@H]1N(Cc2ccc(C)o2)CCC[C@]12CCC(=O)N2CCOC`, the cytotoxicity at 10 µM is 10.5%.

As to `CN1CCN(C2CCN(CCOc3ccc(Cl)cc3)CC2)C1=O`, the cytotoxicity at 10 µM is -5.36%.

Take `CCN(C(=O)CCc1ccccc1)C1CC(=O)NC1=O` (stereo not drawn): the cytotoxicity at 10 µM is -7.32%.

Take `c1cc(-c2n[nH]c(CNc3nnc(C4CC4)o3)n2)ccn1`: the cytotoxicity at 10 µM was -2.59%.

Take `CC(C)C(C)N1Cc2cccc(NCC(=O)N(C)C)c2C1` (stereo not drawn): the cytotoxicity at 10 µM is 8%.

Turning to `CCCS(=O)(=O)N1C[C@@H](OCc2ccncc2)[C@H]2OCCC[C@H]21`, the cytotoxicity at 10 µM amounted to 5.56%.

With `CC(=O)c1cnc(N(C)Cc2cnc3ccccc3n2)nc1C`, the cytotoxicity at 10 µM came out at 2.4%.

With `O=C(c1ncccc1O)N1CCN(Cc2ccco2)C(CCO)C1` (stereo not drawn), the cytotoxicity at 10 µM came out at 3.89%.

As to `Cc1ccc(CNC(CCO)C2CCCCC2)nc1` (stereo not drawn), the cytotoxicity at 10 µM was -37.4%.

Turning to `CCC(CNC(=O)c1ccc(F)cc1F)N1CCc2ccccc2C1` (stereo not drawn), the cytotoxicity at 10 µM turned out to be 10.9%.

As for `CCc1n[nH]c(C2CN(C(=O)CCc3cccs3)CCO2)n1` (stereo not drawn), the cytotoxicity at 10 µM is 5.73%.

As for `Cc1noc(C)c1CN1CCCC2(C1)CN(Cc1nccn1C)CCO2` (stereo not drawn), the cytotoxicity at 10 µM amounted to 7.69%.

For the compound `CC(=O)N1CCCC2(CCC(=O)N2Cc2cccnc2)C1` (stereo not drawn), the cytotoxicity at 10 µM was 7.59%.

Turning to `CC(C)[C@@H]1CN(C(=O)c2ccsc2)C[C@H]1C(=O)O`, the cytotoxicity at 10 µM worked out at 12.8%.

For the compound `O=C(O)c1cnc(N2CCC(O)CC2)nc1COc1ccc(F)cc1`, the cytotoxicity at 10 µM was -7.52%.

Regarding `Cc1c(Cl)cccc1N1CC(c2nnc(N)s2)CC1=O` (stereo not drawn), the cytotoxicity at 10 µM turned out to be 7.38%.

For `COc1ccccc1CC(C)(C)NC(=O)CNS(C)(=O)=O`, the cytotoxicity at 10 µM worked out at 4.21%.

For the compound `Cc1nc(CNC(=O)[C@@H]2CCCN2C(=O)OC(C)(C)C)cs1`, the cytotoxicity at 10 µM was -0.602%.

Regarding `COCc1cncc2c1CCN(C(=O)c1ccc(C)o1)C2`, the cytotoxicity at 10 µM was 0.388%.

Take `Cc1cc(O)c(OCC(=O)/N=c2\[nH]cc(C)s2)cn1`: the cytotoxicity at 10 µM is -12.4%.

Turning to `c1nc(COCC2CC2)c2n1CCCN(CC1CC1)C2`, the cytotoxicity at 10 µM is -4.77%.

On to `CCCC(=O)N1CCC(Nc2ncc(Br)cn2)CC1`, for which the cytotoxicity at 10 µM is -8.69%.

With `CC(=O)N1CCN(Cc2ccc(Cl)c(F)c2)CC(O)C1` (stereo not drawn), the cytotoxicity at 10 µM is -1.48%.

Turning to `O=C1CN(Cc2cc(O)c3cccc(F)c3n2)CCN1C1CCCC1`, the cytotoxicity at 10 µM was 4.45%.

On to `CCn1ccnc1CN(C)CC1CCCN1c1cccnn1` (stereo not drawn), for which the cytotoxicity at 10 µM is -0.0722%.

For the compound `CCn1nc(C)cc1C(=O)NCc1nc(C)no1`, the cytotoxicity at 10 µM was 0.304%.

Take `CN(Cc1cccs1)C(=O)CN1CCCCC1Cn1cncn1` (stereo not drawn): the cytotoxicity at 10 µM is 8.97%.

In the case of `Cc1ccc(C2COCCN2C(=O)c2ccc(CN(C)C)cc2)o1` (stereo not drawn), the cytotoxicity at 10 µM was determined as 0.692%.

Regarding `CCNC(=O)NCCCn1nc2ccccn2c1=O`, the cytotoxicity at 10 µM was -18.2%.

As for `CC(C)C(NC(=O)NCC1(CO)CC1)c1nnc2n1CCC2` (stereo not drawn), the cytotoxicity at 10 µM is -6.11%.

For `Cc1nn(C(C)C)c(C)c1CN1CCN(C2CCCCC2)C(=O)C1`, the cytotoxicity at 10 µM stood at 6.63%.

Turning to `COC[C@]1(O)CCN(Cc2ccc(N(C)C)nc2)CC1(C)C`, the cytotoxicity at 10 µM worked out at 7.63%.

With `CC(NC(=O)CCCOc1ccccc1)c1nnc2n1CCCCC2` (stereo not drawn), the cytotoxicity at 10 µM is -9.51%.

Regarding `O=C(Nc1cc(C(F)(F)F)c[nH]c1=O)N1CCCSCC1`, the cytotoxicity at 10 µM was -5.77%.

Regarding `CC(O)c1cccc(N2CCC3(CCC(=O)N(C4CCCC4)C3)CC2)n1` (stereo not drawn), the cytotoxicity at 10 µM was -3.56%.

With `Cc1nc(C)c(CC(=O)N2CCCN(CC3CC3)C(C(C)C)C2)c(=O)[nH]1` (stereo not drawn), the cytotoxicity at 10 µM was -153%.

For `CCOc1ccc(S(=O)(=O)N(CCOC)Cc2ccncc2)cc1F`, the cytotoxicity at 10 µM came out at 52.2%.

In the case of `O=C(c1cnc(-c2ccco2)s1)N1CCCC1Cn1cccn1` (stereo not drawn), the cytotoxicity at 10 µM was -1.08%.

The values are drawn from ChEMBL document CHEMBL4513216, “Probing the Open Global Health Chemical Diversity Library for Multistage-Active Starting Points for Next-Generation Antimalarials” (ACS Infect Dis, 2020).
